In ChEMBL document CHEMBL4513216, “Probing the Open Global Health Chemical Diversity Library for Multistage-Active Starting Points for Next-Generation Antimalarials” (ACS Infect Dis, 2020) one finds cytotoxicity data, which are given here for 96 compounds.

The data set can be described thus: Toxicity liver stage against HepG2, at 10uM. The arrangement: test concentration 10 uM, cell line HepG2-A16-CD81EGFP. The note with it: human, HepG2-A16-CD81EGFP cells; read-out: INHIBITION
The class given is cell-based. The gist of the method: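 Uninfected HepG2-A16-CD81EGFP cells, 3 × 10^3 per well, 1536-well, plated on prespotted compound at 10 μM final, parasite-free screening media added to match infected plates; puromycin 10 μM positive, DMSO 0.5% negative; run in parallel with 48 h PbLuc assay at 37 °C, 5% CO2; viability by CellTiter-Glo luminescence, normalized to controls.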
In the case of `O=c1[nH]c(NCCCO)nc2c1C1(CCCC1)Cc1ccccc1-2`, the cytotoxicity at 10 µM was determined as 8.79%. As for `Cc1ccc(OCc2occc2C(=O)O)cc1`, the figure is -3.76%. With `O=C(c1cc(Cl)c(Br)[nH]1)N1CCN(Cc2ccco2)CC1`, the cytotoxicity at 10 µM is -55.7%. For `FC(F)(F)c1cccc(CN2CCOC[C@H](Oc3cccnc3)C2)c1`, the cytotoxicity at 10 µM came to 7.74%.

In the case of `Cn1c(CN2CCCCCC2)cc(=O)c(O)c1CN1CCCC1`, the cytotoxicity at 10 µM was 13.9%. Consider `COc1cc(NC(=O)C2CC(=O)N(c3cccc(Br)c3)C2)ncn1` (stereo unspecified), for which the cytotoxicity at 10 µM is 33.4%. With `Cc1nn(C)c(C)c1S(=O)(=O)NCCn1ccc(-c2cccs2)n1`, the cytotoxicity at 10 µM was -3.53%. Take `COCC(=O)N1CCC2(CCC2NS(=O)(=O)c2ccccc2)CC1` (stereo unspecified): the cytotoxicity at 10 µM was 0.073%.

Turning to `CNC(=O)NC1CC2(CCNCC2)c2ccc(C)cc21` (stereo unspecified), the cytotoxicity at 10 µM is -4.97%. As to `O=C(c1ccnnc1)N1CC[C@H]2[C@H]1CCN2S(=O)(=O)C1CC1`, the cytotoxicity at 10 µM is -143%. On to `COCC(=O)N1CCC2(CC(=O)N(c3cccc(F)c3)C2)C1` (stereo unspecified), for which the cytotoxicity at 10 µM is -156%. `COc1ncc(C(=O)NCc2ccccc2)cn1`: the cytotoxicity at 10 µM is -3.99%. For the compound `Cc1ccc(CN2CC[C@H]3C[C@@H](c4nc(C5CC5)cs4)O[C@@H]3C2)o1`, the cytotoxicity at 10 µM was -4.29%. With `Cc1c(Cl)cccc1NC(=O)N1CCN(Cc2ccccn2)CC1`, the cytotoxicity at 10 µM was -5.55%. Consider `CCOC(=O)Cn1nnnc1-c1ccccc1`, for which the cytotoxicity at 10 µM came out at 0.363%.

Regarding `CCOC(=O)CNC(=O)N1CCN(c2ncccn2)CC1`, the cytotoxicity at 10 µM is 10.6%.

As to `OC1(Cn2ccc3ncccc32)CCN(Cc2cccs2)CC1`, the cytotoxicity at 10 µM is -9.65%. `CCC(C)(C)NC(=O)C[S+]([O-])Cc1csc(C2CCCC2)n1` (stereo unspecified): the cytotoxicity at 10 µM was -41.3%. As for `O=C(CCn1cncn1)NCC1CCCC1`, the figure is -43.1%. `Cn1cnnc1S(=O)(=O)Cc1cc(Cl)c2c(c1)OCCO2`: the cytotoxicity at 10 µM is -44.7%. As to `N#Cc1ncn(Cc2c(F)cccc2Cl)n1`, the cytotoxicity at 10 µM is -3.94%. For the compound `N#CCCN(CC(=O)Nc1ccc(Br)cc1Cl)Cc1cccnc1`, the cytotoxicity at 10 µM is 11%. On to `COc1ccc(CNCc2c(C)nc3sc(C)cn23)c(OC)c1OC`, for which the cytotoxicity at 10 µM is -1.99%. With `CCOCCN1CCN(CCC(=O)N2CCCCC2)CC1`, the cytotoxicity at 10 µM is -7.71%. As for `Cc1ccnc(C(NC(=O)c2sc(C)nc2C)C2CC2)n1` (stereo unspecified), the figure is -11%; as for `CC1CCN(CCCNC(=O)Nc2cc3c(cc2Br)OCCO3)CC1`, -3.11%; as for `CN1CCN(Cc2ccccc2CNC(=O)c2cc(Cl)ccc2F)CC1`, 9.61%.

On to `CN(Cc1ccc(N(C)C)cc1)C(=O)CS(=O)(=O)c1ccc(Cl)cc1`, for which the cytotoxicity at 10 µM worked out at 22.2%. The result for `CCOc1cc(CN(C)CCC#N)ccc1OC(F)F` reads -5.81%; that for `COc1cccc(N2CCN(CCC(=O)NC3CCCCC3)CC2)c1`, -5.64%; that for `Cc1nc(C)n(CC2CN(CC(=O)Nc3ccncc3)CCO2)n1` (stereo unspecified), -0.654%. On to `CCOC(C)C(=O)Nc1ccc(Sc2nncn2C)c(Cl)c1` (stereo unspecified), for which the cytotoxicity at 10 µM was -1.37%.

For `CC(C)N1CCC(Nc2ccn(CCC#N)n2)C1=O` (stereo unspecified), the cytotoxicity at 10 µM was determined as 15.7%.

As for `c1ccc(-n2nnnc2NCc2ccc3c(c2)OCO3)cc1`, the cytotoxicity at 10 µM came to 29.5%. Take `Cc1[nH]ncc1C(C)NCc1ccc(F)cc1` (stereo unspecified): the cytotoxicity at 10 µM worked out at 3.28%. `Cc1c(C(=O)N(CCN(C)C)Cc2ccccn2)oc2ccccc12`: the cytotoxicity at 10 µM was determined as 14.4%. Turning to `CS(=O)(=O)c1cccc(C(=O)NCc2nc3cc(F)ccc3[nH]2)c1`, the cytotoxicity at 10 µM was 12.2%. As to `CCC(C)NC(=O)c1cccc(CNCc2csc(C(C)C)n2)c1` (stereo unspecified), the cytotoxicity at 10 µM turned out to be 9.48%. Regarding `OC1CCN(Cc2ccc(CNc3ncc(Cl)cc3F)cc2)CC1`, the cytotoxicity at 10 µM is 9.96%. As for `Cc1csc(C2(NCc3nc(-c4ccco4)oc3C)CCCC2)n1`, the figure is 7.2%; as for `COc1ccc(-c2nnc(SC(C)C(=O)NCC(C)C)[nH]2)c(OC)c1` (stereo unspecified), 83.5%.

With `CN1CCC2(C=C(C(=O)N(C)C)c3ccccc32)CC1`, the cytotoxicity at 10 µM was -102%. On to `Cn1ccnc1CN1CCC2(COCCN(S(=O)(=O)C3CC3)C2)C1` (stereo unspecified), for which the cytotoxicity at 10 µM is 12.7%. Regarding `CCC1=NC2(CCC(C(=O)Nc3ccc(C)nc3)CC2)C(=O)N1C` (stereo unspecified), the cytotoxicity at 10 µM amounted to 8.79%. Take `CC(C)N(C)Cc1cn2c(n1)CN(C(=O)c1ccc[nH]1)CC2`: the cytotoxicity at 10 µM was -73.2%. Take `Cc1nc(CN2C[C@@H](CN3CCOCC3)[C@@H](CO)C2)c2ccccn12`: the cytotoxicity at 10 µM was determined as 0.363%. In the case of `CCN(CC)C1CCN(c2ncnc3c2CCN(C(=O)C2CC2)C3)C1` (stereo unspecified), the cytotoxicity at 10 µM stood at 1.52%. On to `Cc1cc(C)nc(NC2CC(=O)N(C)C2)n1` (stereo unspecified), for which the cytotoxicity at 10 µM stood at 8.61%. For `COc1cc2ncn(Cc3ncc[nH]3)c(=O)c2cc1OC`, the cytotoxicity at 10 µM worked out at 5.56%. With `CCCn1cc(-c2cc(-c3cc(CC)n[nH]3)c(C#N)c(N)n2)c(C)n1`, the cytotoxicity at 10 µM is -6.7%.

On to `Cc1ccc(CNC(=O)c2cc(Cn3ccnc3C(C)C)[nH]n2)o1`, for which the cytotoxicity at 10 µM was determined as 3.42%. For `CN(Cc1ccccc1)CC1(O)CCCN(CCC2CCCCC2)C1=O` (stereo unspecified), the cytotoxicity at 10 µM is -2.3%.

For `CCN1CC(NC(=O)Nc2nc(C)n(C(C)C)n2)CC1=O` (stereo unspecified), the cytotoxicity at 10 µM was -5.58%.

On to `Cc1cc(N[C@H]2CCCN(Cc3ccccc3)C2)n2nc(C)cc2n1`, for which the cytotoxicity at 10 µM came to 1.53%. Turning to `Cc1ccccc1C(=O)NC[C@@H]1CCN(C(=O)c2cscn2)C[C@H]1O`, the cytotoxicity at 10 µM is -52.2%.

With `Cc1cccc(N2CCC(N3CCCC4(CNC(=O)O4)C3)CC2)c1C` (stereo unspecified), the cytotoxicity at 10 µM is -6.67%.

As to `Cc1cnc(NC(=O)c2ccc(C3CCCN3CC(C)C)s2)s1` (stereo unspecified), the cytotoxicity at 10 µM came to 9.45%. On to `Cc1ccc(NC(=O)CNC(C)CN2CCCCC2)c(F)c1` (stereo unspecified), for which the cytotoxicity at 10 µM is -51.6%. For the compound `CC(C)[C@@H]1CN(C(=O)C2(c3ccccc3)CCN(C)CC2)C[C@H]1C(=O)O`, the cytotoxicity at 10 µM was found to be 8.73%. As to `Cc1ccc(C(=O)N2CCCC(Cn3cc(C(C)(C)N)nn3)C2)s1` (stereo unspecified), the cytotoxicity at 10 µM is -19.1%. The result for `Cc1ccccc1N1CCN(c2ccncn2)C(C)C1` (stereo unspecified) reads 22.6%. On to `COCCCN1C(=O)CC[C@H]2CN(c3ccnc4ccccc34)CC[C@H]21`, for which the cytotoxicity at 10 µM is -3.63%.

For the compound `Cc1ccccc1N1CC(C)N(C(=O)CCn2cccn2)CC1=O` (stereo unspecified), the cytotoxicity at 10 µM was 10.1%.

With `O=C(NCCN1CCOCC1)c1cc(COc2ccccc2F)[nH]n1`, the cytotoxicity at 10 µM was 13.1%. The result for `COc1ccc(C)cc1-n1cnnc1CC1CCNCC1` reads -11.4%; that for `CCOc1cc(CNCc2cnc(C)cn2)c(Cl)cc1OC(C)C`, 4.86%.

On to `CC/C=C(\C)CN1CCC(CNC(=O)c2c[nH]c(=O)c(Cl)c2)C1` (stereo unspecified), for which the cytotoxicity at 10 µM was -13.2%.

Consider `CCc1csc(CNC2CCN(Cc3ccccc3)C2)n1` (stereo unspecified), for which the cytotoxicity at 10 µM stood at 4.82%.

For `CCCN1CCC(NC(=O)c2csc(C)c2C)CC1`, the cytotoxicity at 10 µM is -137%. The result for `O=C(O)CCn1ccc2c(nnc3c(-c4ccc(F)cc4)cnn32)c1=O` reads 4.01%.

Turning to `O=C1NC2(CCN(C/C=C/c3ccccc3)CC2)CC1c1ccccc1` (stereo unspecified), the cytotoxicity at 10 µM was -47.1%. As to `Cc1cc2nc(C(C)C)cc(NCCNc3ncccc3C)n2n1`, the cytotoxicity at 10 µM came out at 16.9%. On to `CNc1cc(C(=O)N2CCCCC2CCn2ccnc2C)ccn1` (stereo unspecified), for which the cytotoxicity at 10 µM was determined as 1.85%. Turning to `O=C1CC(NCc2ccncc2)CN1Cc1cccc(F)c1` (stereo unspecified), the cytotoxicity at 10 µM was -7.12%. For `COc1cccc(N2CCN(CC(O)c3cc(C)sc3C)CC2)c1` (stereo unspecified), the cytotoxicity at 10 µM turned out to be 2.24%. On to `Cc1nc(C)n(CC2CCCN2Cc2ncc(C(C)(C)C)o2)n1` (stereo unspecified), for which the cytotoxicity at 10 µM was -5.53%.

As to `O=C1NCCN1C1CCN(CCOc2ccccc2F)CC1`, the cytotoxicity at 10 µM is -3.63%.

On to `CCOc1ccccc1CNC(=O)N1CCC(n2cncn2)CC1`, for which the cytotoxicity at 10 µM is -0.819%.

With `Cc1ncsc1C(=O)NCCSCc1cccs1`, the cytotoxicity at 10 µM is -2.11%. `Cc1cc(CN2CCCC2c2noc(C3CC3)n2)c2ccccc2n1` (stereo unspecified): the cytotoxicity at 10 µM is 49.5%. The result for `Cc1cnn(C2CCCN(C(=O)CCc3nccs3)C2)c1` (stereo unspecified) reads -4.49%; that for `COC(=O)c1ccc(N2CCN(C(=O)c3cnn(C)c3)C(C)C2)cc1` (stereo unspecified), -11.5%; that for `COc1cc(C(=O)Nc2nc(C)no2)ccc1C`, -8.39%.

As for `CC(=O)N1CCCN(CC(C)(O)c2cccc(C(F)(F)F)c2)CC1` (stereo unspecified), the cytotoxicity at 10 µM is -10.3%. Regarding `CN(CC(=O)NC(Cc1ccsc1)c1cccnc1)Cc1cccnc1` (stereo unspecified), the cytotoxicity at 10 µM was -4.04%. Consider `NC1CCc2nc(-c3cccnc3)nc(Nc3ccc(F)cc3)c2C1` (stereo unspecified), for which the cytotoxicity at 10 µM was -10.5%. As to `c1cnc(N2CC[C@@H](OCC3CC3)[C@@H]2Cc2cccnc2)nc1`, the cytotoxicity at 10 µM came out at 3.26%. For `O=C(c1cscn1)N1CCO[C@H]2[C@@H](Oc3ccccn3)CC[C@@H]21`, the cytotoxicity at 10 µM was -109%. As to `Cc1ccc(CN2CCOCC3(C2)CN(c2ccc(C)s2)C(=O)CO3)o1` (stereo unspecified), the cytotoxicity at 10 µM turned out to be 7.31%. The result for `COc1ccc(C[C@H]2CN(Cc3ccoc3)CC[C@H]2OC)cc1` reads 8.44%; that for `CNC(=O)c1cc2c(nc1N(C)C)CCN(c1ncccn1)CC2`, -119%; that for `O=C(c1cocn1)N1C[C@@H]2CN(Cc3ccco3)CCO[C@@H]2C1`, 5.24%. Regarding `Cc1cccc(CN2CC[C@@H]3[C@@H]2CCN3C(=O)Cc2ccsc2)n1`, the cytotoxicity at 10 µM is -107%. For the compound `COc1cc(N2C[C@@H]3COC[C@]3(COCc3cccc(C)n3)C2)ncn1`, the cytotoxicity at 10 µM is 12.4%. With `CN(C)C(=O)CO[C@@H]1CC[C@H]2[C@H]1OCCN2c1ncc(F)cn1`, the cytotoxicity at 10 µM worked out at 5.44%.

As to `O=C(Cc1ccncc1)N1C[C@H]2CC[C@@H](C1)N(Cc1ccccc1)C2=O`, the cytotoxicity at 10 µM amounted to 5.79%.
